# An excerpt weighted towards active compounds, which were near 4.5% of everything screened.
# STAT1 activator: STAT1 signaling activation; activation (% of control), % at 5.5 µM; NIH 3T3 STAT1-luciferase reporter, IFN-gamma, luminescence; 100% = IFN-gamma alone, no compound; actives 2.6% (n = 200,000);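 active = activation above the screen-wide mean activation plus 3 SD, cut at about 130% in these data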;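 note: raw ratio to IFN-gamma control signal so 100% means no change and 0% no light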
# PERK inhibitor: human PERK inhibition, primary cell-based screen; actives 0.17% (n = 220,000); AID 1416; CHO PERK-DD fusion, SEAP luminescence translation reporter; inhibition, % at 5.6 µM;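 active = inhibition above the mean inhibition of all tested compounds plus 3 SD, set separately per screening campaign, cut at about 2.9% in these data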;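 note: PERK kinase domain activated by AP20187 dimerizer at 100 nM; 0% = DMSO with dimerizer and 100% = rapamycin at 8.4 µM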
# Mdm2 ligase inh: Mdm2 E3 ligase (human) inhibition; Q00987; cell-based MDM2 ubiquitination luciferase reporter, 2 h; 0 = plate control, 100 = twice control, blank-subtracted; signal enhancement, % at 5 µM; actives 0.11% (n = 210,000); AID 1230;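 active = signal enhancement of 30% or more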;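 note: luminescence tracks abundance of the self-degrading MDM2-luciferase fusion protein; higher signal means inhibition of MDM2 E3 ligase activity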
# Target sequence (Q00987 whole entry, looked up, the tested form may be a part): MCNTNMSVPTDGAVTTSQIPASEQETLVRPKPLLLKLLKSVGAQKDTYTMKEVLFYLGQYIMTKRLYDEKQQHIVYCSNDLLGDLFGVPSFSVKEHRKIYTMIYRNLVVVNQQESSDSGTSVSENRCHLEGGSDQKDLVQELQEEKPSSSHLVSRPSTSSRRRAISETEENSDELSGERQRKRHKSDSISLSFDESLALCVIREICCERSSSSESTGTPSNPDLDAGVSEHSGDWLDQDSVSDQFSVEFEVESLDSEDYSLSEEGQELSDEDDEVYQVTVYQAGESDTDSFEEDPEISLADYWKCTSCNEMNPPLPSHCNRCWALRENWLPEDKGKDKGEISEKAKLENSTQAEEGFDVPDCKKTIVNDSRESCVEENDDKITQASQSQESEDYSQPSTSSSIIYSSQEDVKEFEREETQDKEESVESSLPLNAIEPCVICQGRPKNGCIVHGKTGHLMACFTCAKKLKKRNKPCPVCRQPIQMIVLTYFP
#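 Test system: stable mammalian line carrying autodegrading MDM2–luciferase fusion reporter; quantity: 2000 cells in each well; times: 4 h cell settling then 2 h compound exposure, 37 °C; detection: luminescence with SteadyLite reagent, 15 min at room temperature; evaluation: percent signal gain over controls, blank-subtracted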
# AHR activator: activators of human aryl hydrocarbon receptor; activation, % at 5 µM; actives 2.5% (n = 320,000); P35869; AHR-responsive luciferase reporter cells, luminescence; in the data active = activation above about 47%;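 note: 0% = vehicle wells and 100% = reference agonist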
# NF-kB neuron act: NF-kB expression increase, human neuronal cells. fold change at 12.5 µM. actives 1.6% (n = 190,000). NF-kB reporter expression; hits give high values; in the data active = fold change above about 3.3
# APP 5'UTR act: APP 5'UTR luciferase reporter activation; SH-SY5Y APP 5'UTR luciferase reporter, luminescence; zero percent = DMSO vehicle wells; activation, % at 2 µM; actives 1% (n = 190,000);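 active = activation above a set limit, based on mean plus 3 SD of controls, cut at about 140% in these data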
# * = called active by the depositor; / = no result given.
SMILES,STAT1 activator,PERK inhibitor,Mdm2 ligase inh,AHR activator,NF-kB neuron act,APP 5'UTR act
CC(C)(C)C(=O)N/C(N)=N/c1nc2ccccc2o1,/,-1,-30,-4,/,/
Cn1c(NCc2cccs2)nc2ccccc21,120,0,-15,49*,1.6,25
CCN(CCCNC(=O)CCn1c(=S)[nH]c2cc3c(cc2c1=O)OCO3)c1cccc(C)c1,/,/,/,2,/,/
COC(=O)c1ccc2c(c1)SC1=C(CCCC1=O)N2,112,1,-14,60*,1.6,19
O=C(Nc1ccc2c(c1)OCO2)c1ccc[n+]([O-])c1,101,2,-12,48*,1.2,9
Cc1ccc(-n2nc(-c3ccc(N)cc3)cc2N)cc1,93,-1,-16,8,1.6,24
COC1Cc2ccccc2N(C(N)=O)c2ccccc21 (stereo not drawn),/,/,/,48*,/,/
COc1ccc(N2CCN(c3cc(C)c4ccccc4n3)CC2)cc1,90,0,3,33,1,9
Cc1ccccc1-c1nc(CS(=O)(=O)CC(=O)NCCN2CCCC2)c(C)o1,/,/,/,-4,/,/
Cc1ccc(C(=O)Nn2cnc3scc(-c4cccs4)c3c2=O)c(O)c1,94,0,6,60*,1.2,-12
O=C(O)c1ccc(OCC(F)(F)F)nc1,/,0,-9,0,/,/
CCOc1ccccc1Nc1nc(-c2sc(NC(=O)c3cccc(Cl)c3)nc2C)cs1,113,1,-53,64*,1.7,78
COc1ccc2cc(C(=O)NCc3ccco3)c(=O)oc2c1,105,0,-23,12,3.9*,48
CCOC(=O)/C(=N\Nc1ncnc2ccccc12)c1ccc(C)cc1,/,/,/,30,/,/
CCOc1ccc(NC(=O)CN2CCc3cc4c(cc3C2)OCCCO4)cc1OCC,/,/,/,1,/,/
CC(C)OC(=O)c1sc2nc(-c3ccccc3)ccc2c1N,112,1,3,-9,0.79,168*
COc1ccc(-c2oc3ccccc3c(=O)c2OC(C)=O)cc1,96,0,-1,3,1.2,40
c1cncc(-c2nc(N3CCOCC3)c3ccccc3n2)c1,104,-1,-22,78*,0.99,-19
COc1ccc(/C(N)=N/OC(=O)c2ccco2)cc1,50,0,-56,-6,0.96,182*
COc1ccc(NC(=O)CC2Nc3cccc4cccc(c34)NC2=O)cc1 (stereo not drawn),94,1,3,57*,0.9,5
Cn1c(O)c(/C=C2\C=Nc3ccccc32)sc1=Nc1ccc(C(=O)O)cc1,/,1,-7,51*,/,/
NC(=O)c1cc(Cl)ccc1OCC(=O)Nc1ccc2c(c1)OCO2,/,/,/,51*,/,/
CCCc1sc(N/N=C/c2ccccn2)nc1-c1ccc(F)cc1,102,0,-9,32,1.1,118
O=C(O)c1cc(N/N=C/C(Cl)=C/c2ccccc2)ccc1Cl,45,0,-53,-4,0.96,120
Cc1ccc(NC(=O)CC2C(=O)NCCN2C(=O)c2ccc(F)cc2)cc1 (stereo not drawn),/,/,/,-2,/,/
SMILES,STAT1 activator,PERK inhibitor,Mdm2 ligase inh,AHR activator,NF-kB neuron act,APP 5'UTR act
CC(C)CCNC(=O)Nc1ccc2c(c1)N(C)C(=O)CS2,100,0,2,47*,0.95,4
COc1ccc(-c2cn3nc(C)c(C)nc3n2)cc1OC,/,/,/,3,/,/
CCOc1cc(NC(=O)c2ccco2)c(OCC)cc1NC(=O)Cc1cccc(OC)c1,91,-1,-7,54*,0.78,18
Cc1cccnc1NC(=O)c1c(O)c2ccccc2n(C)c1=O,105,0,-3,54*,1.1,-3
COc1cc(=O)n(C)c2c(O)cccc12,93,1,5,3,1.2,6
COc1ccc(C)cc1NC(=O)c1cnc2scc(C)n2c1=O,102,1,-7,/,1.1,2
COc1ccc(C(=O)Nc2cccc(OC)c2)cc1,120,1,-30,12,5.8*,134
COc1ccc(C(=O)NCc2ncccc2C)cc1OC1CCN(C(C)=O)CC1,/,/,/,0,/,/
Cc1c(C2(O)CCCCC2)[nH]c2cc(C(F)(F)F)ccc12,/,/,/,48*,/,/
COc1cc(OC)cc(-c2nnc(SCC(=O)N3CCOCC3)o2)c1,107,0,-20,22,1.7,12
C=CCN1N=C(/C=C/c2ccc(C)cc2)CCC1=O,137*,1,5,8,2.1,44
CC1CN(C(=O)/C=C/c2ccc3c(c2)OCO3)CC(C)O1 (stereo not drawn),84,0,-5,60*,1.2,8
CCCc1nc(SCc2cccnc2)c2c(=O)n(C)c(=O)n(C)c2n1,95,-1,-15,52*,0.78,-7
COc1ccc(-c2sc3cc(OC)c(OC)cc3c2C#CCO)cc1,/,/,/,19,/,/
COc1ccc(OCc2nc3ccccc3[nH]2)cc1,117,-1,2,6,4*,/
O=C(CSc1ccc(-c2ccco2)nn1)NC1CCCC1,93,1,32*,0,0.99,-6
Cn1cnc([N+](=O)[O-])c1Oc1ccccc1,94,1,2,5,1.2,-3
CCSc1nnc2c(n1)[nH]c1c(C)cccc12,139*,0,-29,53*,1.6,31
CCOC(=O)C1C(c2cccs2)NC(=O)N(C)C1(O)C(F)(F)F (stereo not drawn),104,1,8,0,1.1,-10
O=C(COc1ccc(Br)cc1Cl)NNC(=O)c1ccccc1,/,/,/,3,/,/
NNc1ncnc2c1cnn2-c1ccccc1,100,-1,-14,61*,0.76,-5
CCOC(=O)c1c(C)[nH]c(C(=O)OCC(=O)Nc2sccc2C(N)=O)c1C,/,/,/,53*,/,/
CNc1cnn(-c2ccc(C)cc2)c(=O)c1Cl,129*,1,-23,13,2.6,70
COc1ccc(-c2sc3ccc(OC)cc3c2C#CCCO)cc1,/,/,/,61*,/,/
CC(C)(C)OC(=O)C[C@H]1C/C=C\C[C@H](CC(=O)N(CCO)Cc2ccccc2)C(=O)N2CCC[C@H]2COC1=O,/,/,/,-1,/,/
SMILES,STAT1 activator,PERK inhibitor,Mdm2 ligase inh,AHR activator,NF-kB neuron act,APP 5'UTR act
CCS(=O)(=O)N1Cc2ccccc2CC1C(=O)Nc1nc2ccccc2[nH]1 (stereo not drawn),118,0,-11,19,0.86,182*
CCN(CC)c1nc2c(c(=O)[nH]c(=O)n2C)n1CCOc1ccccc1,/,/,/,10,/,/
COc1ccc(C(=O)NC(Cn2ccnc2)C(C)(C)C)cc1OC1CCN(C(C)C)CC1 (stereo not drawn),/,/,/,2,/,/
COc1cccc(C(=O)O/N=C(\N)c2ccccn2)c1OC,/,/,/,27,/,/
CCCN=C(Nc1ccc(Cl)cc1)c1cccnc1,104,1,-7,118*,1.6,0
CN(C)c1nc2ccccc2c(N)c1-c1ccccc1,98,0,/,55*,1.4,3
